Screening data: PubChem BioAssay, several laboratories
NPY Y1 blocker: NPY-Y1 (human) receptor antagonism; P25929; HEK293-CNG Y1 cells, membrane potential fluorescence; NPY at EC95, then isoproterenol; inhibition, % at 3.6 µM; actives 1% (n = 200,000);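 active means inhibition above the campaign mean inhibition of all tested compounds plus 3 SD, cut at about 20% in these data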
Target sequence (P25929 whole entry, looked up): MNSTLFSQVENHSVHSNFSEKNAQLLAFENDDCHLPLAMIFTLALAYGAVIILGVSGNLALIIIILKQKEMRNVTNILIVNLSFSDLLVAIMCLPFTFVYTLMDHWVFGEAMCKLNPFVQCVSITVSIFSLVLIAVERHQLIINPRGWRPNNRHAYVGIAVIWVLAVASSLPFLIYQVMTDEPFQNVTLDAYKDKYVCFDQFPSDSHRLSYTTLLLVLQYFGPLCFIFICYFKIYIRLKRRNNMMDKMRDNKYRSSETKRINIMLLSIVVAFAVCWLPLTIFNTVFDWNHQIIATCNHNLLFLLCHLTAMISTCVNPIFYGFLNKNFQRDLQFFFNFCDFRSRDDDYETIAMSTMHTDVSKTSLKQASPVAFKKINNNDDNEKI
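Benchmarks – high control isoproterenol alone, low control NPY with isoproterenol · Material – HEK293 Y1/CNG channel cell line · Times – dye 3 h, compound 60 min room temperature, stimulation 45 min · Probe or stimulus – NPY (25 nM), isoproterenol (1 µM), Ro 20-1724 (25 µM) · Evaluation – % inhibition of NPY effect · Signal – fluorescence, membrane potential probe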
RAM network inh: blocks the yeast RAM network; S. cerevisiae dse1pr::URA3 reporter, 5-FOA growth OD615, 2 d; analog-sensitive cbk1-as2 kinase mutant strain; inhibition, % at 50 µM; actives 1.8% (n = 190,000);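 active means inhibition above a set limit, 3 SD over mean compound inhibition, cut at about 8.4% in these data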;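 further: inhibition rescues growth on 5-FOA so higher OD means more RAM inhibition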
NPY2 pot ag: human NPY-Y2 potentiation or agonism, primary screen; P49146; actives 0.45% (n = 220,000); cells expressing NPY-Y2, potentiator/agonist read-out; activation, % at 3.6 µM; in the data active means activation above about 27%;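 further: cells stimulated with NPY near EC25 plus isoproterenol at EC100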
NPY1 pot ag: potentiates or activates human NPY-Y1 receptor | AID 1304 | P25929 | activation, % at 3.6 µM | NPY-Y1 expressing cells, potentiator/agonist activation | actives 0.37% (n = 220,000); in the data active means activation above about 33%, passing the limit was not always enough;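 further: cells stimulated with NPY at EC10 then isoproterenol at EC100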
INS promoter inh: TRM-6 insulin promoter activity inhibition | TRM-6 cells, insulin promoter-eGFP reporter, imaging; reporter expression induced with tamoxifen | inhibition, % at 2 µM | actives 0.9% (n = 130,000);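 active means inhibition above the mean plus 3 SD, with well images judged a real hit on visual review, cut at about 60% in these data, passing the limit was not always enough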
NPY Y2 blocker: blocks the human neuropeptide Y Y2 receptor. AID 793. P49146. actives 0.99% (n = 140,000). inhibition, % at 2.7 µM. NPY-Y2 expressing cells, antagonist mode; in the data active means inhibition above about 17%
Each line names hits and unclear results; the compound was inactive in the other large screens. Shown are actives, neighbours in structure and some others; about 3.8% of the full set was active somewhere.

Cc1cc(CNC(=O)Cn2nc(C)c([N+](=O)[O-])c2C)c2ccccc2n1	none (no result: NPY Y2 blocker)
CC(C)(C)Nc1nc(Oc2ccc(=O)[nH]n2)nc(N2CCOCC2)n1	none (no result: NPY Y2 blocker)
Cc1ccc(S(=O)(=O)N2CCC(=O)N(C(COCc3ccc(C(F)(F)F)cc3)Cc3ccccc3)CC2)cc1 (centres undefined)	RAM network inh 10
COc1ccc(C(=O)N(C)C2CCN(C)CC2)cc1S(=O)(=O)Nc1cc(Cl)ccc1Cl	none (no result: NPY Y1 blocker, RAM network inh, INS promoter inh, NPY Y2 blocker)
O=C(O)c1ccccc1SCC(=O)N1CCCCC1	none
O=C(CNC(=O)c1ccco1)OCC(=O)c1ccc(Cl)cc1Cl	none (no result: NPY Y2 blocker)
CCCC(C)NC(=O)CSc1nnc2ccccn12 (centres undefined)	none (no result: NPY Y2 blocker)
COc1ccc(OCc2nc(C#N)c(N3CCN(c4ccc(OC)cc4)CC3)o2)cc1	NPY Y1 blocker 37, RAM network inh 8.4, NPY Y2 blocker 25 (no result: INS promoter inh)
S=C(c1ccc(-c2ccc(Cl)c(Cl)c2)o1)N1CCOCC1	none (no result: INS promoter inh)
COCC(=O)N1CCN(c2ccc([N+](=O)[O-])cc2)CC1	NPY1 pot ag 42
CCOC(=O)c1c(NC(=O)c2ccc(C)cc2)sc2c1CC(C)(C)OC2	RAM network inh 10
CCCCSc1nnc(CSc2ncccn2)n1C	none (no result: NPY Y2 blocker)
Cc1cccc(Cc2nnc(CCC(=O)NCc3cn4ccccc4n3)o2)c1	none (no result: INS promoter inh, NPY Y2 blocker)
O=[N+]([O-])c1ccc(/C=N/Nc2ccc3ccccc3c2)o1	NPY2 pot ag 66, NPY1 pot ag 76
COC(=O)c1ccc(-n2nnnc2SCc2ccccc2OC)cc1	RAM network inh 9.6
COc1ccccc1NC(=O)Cn1cnc2sc(C(=O)NCc3ccco3)c(C)c2c1=O	RAM network inh 9.4
Cc1ccc(NC(=O)CSc2nc3c(cc2C#N)C(=O)CCC3)cc1S(=O)(=O)N(C)C	RAM network inh 8.5
Cc1cc(C)c(C)c(S(=O)(=O)N2CCN(c3ccc(O)cc3)CC2)c1C	none (no result: NPY Y2 blocker)
CC1CC(C)CN(C(=O)Cn2c(=O)n(CCCCC(=O)NC3CCCC3)c(=O)c3ccccc32)C1 (centres undefined)	none (no result: INS promoter inh)
CCCC(=O)NC(=S)Nc1cccc(Cl)c1N1CCCCC1	RAM network inh 8.7
C=C(C)CSc1cc(C)nc2c(-c3ccccc3)c(C)nn12	none (no result: NPY Y1 blocker, RAM network inh, INS promoter inh, NPY Y2 blocker)
CCOC(=O)/C(C#N)=C1\Nc2ccccc2N=C1N(CC(C)C)CC(C)C	RAM network inh 8.9
CS(=O)(=O)Nc1ccc(C2=NN(C(=O)c3ccco3)C(c3cccc(F)c3)C2)cc1 (centres undefined)	none (no result: NPY Y2 blocker)
COC(=O)c1cc(-c2ccc(Cl)cc2Cl)n[nH]1	INS promoter inh 78 (no result: NPY Y2 blocker)
CCN(CC)CCN(Cc1cc2cc3c(cc2[nH]c1=O)OCO3)C(=S)NCc1ccco1	none (no result: NPY Y2 blocker)
C[C@@H](NC(=O)c1nc[nH]c1C(=O)N[C@@H](Cc1ccccc1)C(=O)OCc1ccccc1)c1ccccc1	none (no result: INS promoter inh, NPY Y2 blocker)
Cc1ccc(/C=C/C(=O)O)cc1S(=O)(=O)Nc1ccc2c(c1)OCO2	RAM network inh 8.8 (no result: INS promoter inh, NPY Y2 blocker)
COc1cccc(OCCn2cccc2/C=C2/C(=N)N3OC(C)=CC3=NC2=O)c1	RAM network inh 11 (no result: INS promoter inh, NPY Y2 blocker)
CC1CCCCC1NCC#CCOc1ccc(Cl)cc1 (centres undefined)	none (no result: INS promoter inh, NPY Y2 blocker)
CCOc1cc(NC(=O)c2ccccn2)c(OCC)cc1NC(=O)c1cccc(C)c1	RAM network inh 9.6 (no result: INS promoter inh, NPY Y2 blocker)
Cc1ccc(C(=O)CSc2ccc(-c3cccnc3)nn2)cc1	none (no result: NPY Y2 blocker)
COc1cccc(CN(C(=O)Cn2nnc(-c3ccccc3F)n2)C(C(=O)NC(C)(C)C)c2ccncc2)c1 (centres undefined)	none (no result: NPY Y2 blocker)
COc1ccc(CNC(=O)CN2C(=O)C3C4C=CC(C4)C3C2=O)cc1 (centres undefined)	none (no result: NPY Y2 blocker)
COc1cc(OC)c(N(C)S(=O)(=O)c2cccc(C(=O)Nc3nnc(C4CC4)s3)c2)cc1Cl	NPY2 pot ag 56, NPY1 pot ag 71 (no result: NPY Y1 blocker, RAM network inh, INS promoter inh, NPY Y2 blocker)
CC1(C)Cc2c(sc3c2c(N)nc(=S)n3Cc2ccc(Br)cc2)CO1	none (no result: NPY Y1 blocker, RAM network inh, INS promoter inh, NPY Y2 blocker)
CCC(C)(C)n1nnnc1C(c1ccc2ncccc2c1)N1CCN(c2ccc(O)cc2)CC1 (centres undefined)	none (no result: NPY Y1 blocker, RAM network inh, INS promoter inh, NPY Y2 blocker)
Cc1ccc(C(C(=O)NC2CCCC2)N(Cc2ccc3c(c2)OCO3)C(=O)Cc2cccs2)cc1 (centres undefined)	NPY Y2 blocker 22
Cc1cccc(NC(=S)N(Cc2ccc(Br)cc2)Cc2ccc(C(=O)O)cc2)c1	none (no result: INS promoter inh, NPY Y2 blocker)
COC(=O)COc1ccc(/C=N/NC(=O)c2ccc(N(Cc3ccccc3)S(C)(=O)=O)cc2)cc1	NPY2 pot ag 31, NPY1 pot ag 61
O=S(=O)(/C(=C/c1ccc(C(F)(F)F)cc1)c1nc2ccccc2[nH]1)c1ccccc1	none
CCOCCCNC(=O)c1cc2c(-c3ccc(Cl)cc3)nn(C)c2s1	RAM network inh 9.0 (no result: INS promoter inh)
CCOC12NC(=O)CC(=O)N1C(c1ccccc1)=CS2 (centres undefined)	RAM network inh 9.9
COc1ccc(OC)c2[nH]c(=O)c(CCNC(=O)c3ccc(S(=O)(=O)N(C)C)cc3)cc12	INS promoter inh 91
O=C(c1ccco1)N(CCC(c1ccccc1)c1ccco1)Cc1ccco1 (centres undefined)	RAM network inh 8.8
Nc1nc(CN2CCN(C(c3ccccc3)c3ccccc3)CC2)nc(Nc2ccccc2)n1	none (no result: NPY Y1 blocker, RAM network inh, INS promoter inh, NPY Y2 blocker)
CCOC(=O)C1(CCOc2ccccc2)CCN(Cc2ccc3c(c2)OCCO3)CC1	NPY Y1 blocker 21 (no result: INS promoter inh, NPY Y2 blocker)
COc1ccccc1/C=N/N1C(=O)C(CC(=O)Nc2ccc([N+](=O)[O-])cc2OC)SC1=Nc1cccc(C)c1C (centres undefined)	RAM network inh 11 (no result: NPY Y2 blocker)
N/C(=N\OC(=O)c1cccc(Cn2cc(C(F)(F)F)ccc2=O)c1)c1ccc(Cl)cc1	none (no result: NPY Y1 blocker, RAM network inh, INS promoter inh, NPY Y2 blocker)
CCN1C(=O)/C(=C\C=C\c2ccccc2[N+](=O)[O-])SC1=S	RAM network inh 8.6 (no result: NPY Y2 blocker)
CC1=Nc2ccccc2/C1=C\c1nc(-c2ccc(F)cc2)oc1O	RAM network inh 8.6
CCNC(=O)CON=C1c2ccccc2-c2ccccc21	none
O=C(Nc1ccccc1)c1ccc(S(=O)(=O)N(CCO)CCO)cc1	INS promoter inh 77
COC(=O)[C@@]1(Cc2ccc(F)cc2)[C@H]2c3cc(C(=O)N(C)C)n(Cc4ccccc4)c3C[C@H]2CN1C(=O)c1ccccc1	NPY Y1 blocker 32, NPY Y2 blocker 21
O=S(=O)(c1ccc(F)cc1)N(CCO)CC(O)Cn1c2ccccc2c2ccccc21 (centres undefined)	RAM network inh 8.7
CCN(CC)CCN(Cc1cc2cc(C)ccc2[nH]c1=O)C(=S)NCc1ccco1	none
CC1(C)CC(N2CCN(c3ccccc3)CC2)=CC(=[N+]2CCCC2)C1	none (no result: INS promoter inh)
Cn1cccc1CC(=O)NNC(=S)NC(=O)c1ccc(F)cc1	none (no result: NPY Y1 blocker, RAM network inh, INS promoter inh, NPY Y2 blocker)
COc1ccc2c(c1)OC1(C)CC2C(C(=O)c2ccccc2OC)C(=O)N1 (centres undefined)	none
CC(C)(C)OC(=O)NCCc1nnc(SCc2ccc(Cl)cc2Cl)o1	none
CC1CN(c2oc(COc3ccc(Cl)cc3Cl)nc2C#N)CC(C)O1 (centres undefined)	NPY Y1 blocker 29, NPY Y2 blocker 23
Cn1nnnc1SCC(=O)N(C1CCCCC1)C1CCS(=O)(=O)C1 (centres undefined)	none (no result: NPY Y2 blocker)
